# In ChEMBL document CHEMBL1144611, “Optimization of 1,4-diazepan-2-one containing dipeptidyl peptidase IV inhibitors for the treatment of type 2 diabetes” (Bioorg Med Chem Lett, 2007):
# Legend:
# Dipeptidyl peptidase 2 = Dipeptidyl peptidase 2 (Homo sapiens, UniProt Q9UHL4); test: Inhibition of QPP
# [1] = Cmax in Sprague-Dawley rat at 1 mg/kg, iv or 2 mg/kg, po; format: ADME, organism-based; settings: in vivo
# Procedure, shortened: (§1)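 Single iv dose of 1 mg/kg or oral dose of 2 mg/kg, given in water. Plasma clearance and half-life come from dosing; Cmax is the peak plasma level after oral dosing. Oral bioavailability was derived from the po versus iv data.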
# [2] = Plasma clearance in Sprague-Dawley rat at 1 mg/kg, iv or 2 mg/kg, po; format: ADME, organism-based; procedure, shortened: as §1
# [3] = Half life in Sprague-Dawley rat at 1 mg/kg, iv or 2 mg/kg, po; format: ADME, organism-based; settings: in vivo; procedure, shortened: as §1
# [4] = Bioavailability in Sprague-Dawley rat at 2 mg/kg, po; format: ADME, organism-based; settings: in vivo; procedure, shortened: as §1
# [5] = Plasma clearance in monkey at 1 mg/kg, iv or 2 mg/kg, po; format: ADME, organism-based, Macaca mulatta; settings: rhesus monkey; procedure, shortened: as §1
# [6] = Bioavailability in dog at 2 mg/kg, po; format: ADME, organism-based, Canis lupus familiaris; settings: in vivo; procedure, shortened: as §1
# [7] = Half life in monkey at 1 mg/kg, iv or 2 mg/kg, po; format: ADME, organism-based, Macaca mulatta; settings: rhesus monkey, in vivo; procedure, shortened: as §1
# [8] = Cmax in monkey at 1 mg/kg, iv or 2 mg/kg, po; format: ADME, organism-based, Macaca mulatta; settings: rhesus monkey, in vivo; procedure, shortened: as §1
# [9] = Cmax in dog at 1 mg/kg, iv or 2 mg/kg, po; format: ADME, organism-based, Canis lupus familiaris; settings: in vivo; procedure, shortened: as §1
# [10] = Bioavailability in monkey at 2 mg/kg, po; format: ADME, organism-based, Macaca mulatta; settings: rhesus monkey, in vivo; procedure, shortened: as §1
# [11] = (§2) Half life in dog at 1 mg/kg, iv or 2 mg/kg, po; format: ADME, organism-based, Canis lupus familiaris; settings: in vivo; procedure, shortened: as §1
# [12] = Plasma clearance in dog at 1 mg/kg, iv or 2 mg/kg, po; format: ADME, organism-based, Canis lupus familiaris; procedure, shortened: as §1
# Canis familiaris = test: as §2; format: ADME, organism-based, Canis lupus familiaris; settings: in vivo; procedure, shortened: as §1
# Dipeptidyl peptidase 4 = Dipeptidyl peptidase 4 (Homo sapiens, UniProt P27487); test: Inhibition of DPP4
# Dipeptidyl peptidase 8 = Dipeptidyl peptidase 8 (Homo sapiens, UniProt Q6V1X1); test: Inhibition of DPP8
# Chain of Dipeptidyl peptidase 8 (Q6V1X1 whole entry): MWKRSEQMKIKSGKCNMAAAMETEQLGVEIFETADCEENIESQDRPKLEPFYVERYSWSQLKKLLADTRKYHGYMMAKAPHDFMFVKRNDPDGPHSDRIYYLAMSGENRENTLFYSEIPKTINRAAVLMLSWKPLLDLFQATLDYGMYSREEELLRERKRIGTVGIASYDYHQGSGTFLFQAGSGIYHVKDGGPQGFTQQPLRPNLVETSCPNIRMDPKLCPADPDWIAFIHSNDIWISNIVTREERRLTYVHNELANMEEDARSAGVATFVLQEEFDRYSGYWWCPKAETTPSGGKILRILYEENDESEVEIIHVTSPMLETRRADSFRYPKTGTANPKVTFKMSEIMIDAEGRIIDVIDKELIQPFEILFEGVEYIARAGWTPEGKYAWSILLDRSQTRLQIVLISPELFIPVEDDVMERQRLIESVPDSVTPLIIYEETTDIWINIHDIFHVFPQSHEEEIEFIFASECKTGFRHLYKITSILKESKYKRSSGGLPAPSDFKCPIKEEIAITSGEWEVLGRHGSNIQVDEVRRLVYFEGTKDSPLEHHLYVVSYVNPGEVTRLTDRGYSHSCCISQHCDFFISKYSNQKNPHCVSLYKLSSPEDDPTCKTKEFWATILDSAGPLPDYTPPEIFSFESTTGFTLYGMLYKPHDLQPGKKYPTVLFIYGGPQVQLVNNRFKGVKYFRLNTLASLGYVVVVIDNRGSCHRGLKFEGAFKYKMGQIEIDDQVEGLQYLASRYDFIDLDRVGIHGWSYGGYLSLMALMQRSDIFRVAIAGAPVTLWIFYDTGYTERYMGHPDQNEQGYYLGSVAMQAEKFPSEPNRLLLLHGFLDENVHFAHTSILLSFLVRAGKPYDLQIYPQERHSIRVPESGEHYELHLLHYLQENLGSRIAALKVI
# Chain of Dipeptidyl peptidase 4 (P27487 whole entry): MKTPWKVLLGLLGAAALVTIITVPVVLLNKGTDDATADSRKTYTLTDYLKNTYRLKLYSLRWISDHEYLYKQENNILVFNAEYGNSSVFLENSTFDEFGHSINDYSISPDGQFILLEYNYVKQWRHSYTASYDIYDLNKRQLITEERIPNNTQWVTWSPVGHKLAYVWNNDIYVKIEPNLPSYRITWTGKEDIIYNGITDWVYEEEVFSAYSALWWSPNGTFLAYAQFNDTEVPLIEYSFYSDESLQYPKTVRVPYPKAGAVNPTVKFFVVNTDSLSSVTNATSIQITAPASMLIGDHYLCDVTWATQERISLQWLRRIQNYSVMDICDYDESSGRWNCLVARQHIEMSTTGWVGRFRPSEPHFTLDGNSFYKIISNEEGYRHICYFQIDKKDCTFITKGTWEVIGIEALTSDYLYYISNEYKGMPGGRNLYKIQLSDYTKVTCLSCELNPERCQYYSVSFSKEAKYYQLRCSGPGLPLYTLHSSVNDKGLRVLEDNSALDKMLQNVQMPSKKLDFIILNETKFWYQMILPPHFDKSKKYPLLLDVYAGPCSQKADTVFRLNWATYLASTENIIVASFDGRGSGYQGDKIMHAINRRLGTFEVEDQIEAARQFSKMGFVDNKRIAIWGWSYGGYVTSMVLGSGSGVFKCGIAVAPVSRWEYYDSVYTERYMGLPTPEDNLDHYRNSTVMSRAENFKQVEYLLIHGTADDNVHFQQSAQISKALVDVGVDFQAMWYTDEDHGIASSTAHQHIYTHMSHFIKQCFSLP
IC50 (Dipeptidyl peptidase 2) [µM],Cmax [1] [nM],clearance [2] [mL/min/kg],half-life [3] [h],bioavailability [4] [%],Structure (SMILES),other results
> 100,30,152,0.8,7.4,CCN1CCCN(C(=O)C[C@H](N)Cc2cc(F)ccc2F)[C@H](C)C1=O,–
> 100,130,113,1.3,29,C[C@@H]1C(=O)N(C)CCCN1C(=O)C[C@H](N)Cc1cc(F)c(F)cc1F,–
> 100,–,–,–,–,COC(=O)CN1CCCN(C(=O)C[C@H](N)Cc2cc(F)ccc2F)[C@H](C)C1=O,IC50 (Dipeptidyl peptidase 4): 0.0116 µM
> 100,50,132,1.6,19,C[C@@H]1C(=O)N(C2CC2)CCCN1C(=O)C[C@H](N)Cc1cc(F)ccc1F,–
–,80,82,1.7,23,C[C@@H]1C(=O)N(CC(F)(F)F)CCCN1C(=O)C[C@H](N)Cc1cc(F)c(F)cc1F,–
> 100,–,–,–,–,CC1C(=O)NCCCN1C(=O)C[C@H](N)Cc1cc(F)ccc1F (some centres undefined),–

# The remaining lines, values behind:
Structure (SMILES),IC50 (Dipeptidyl peptidase 2) [µM],Cmax [1] [nM],clearance [2] [mL/min/kg],half-life [3] [h],bioavailability [4] [%],other results
N[C@@H](CC(=O)N1CCCNC(=O)C1)Cc1cc(F)c(F)cc1F,> 100,–,–,–,–,–
C[C@@H]1C(=O)N(C2CC2)CCCN1C(=O)C[C@H](N)Cc1cc(F)c(F)cc1F,–,570,51,4.3,45,–
C[C@@H]1C(=O)N2CCC[C@@H]2CCN1C(=O)C[C@H](N)Cc1cc(F)c(F)cc1F,–,40,152,1.4,21,–
C[C@H]1CNC(=O)[C@@H](C)N(C(=O)C[C@H](N)Cc2cc(F)c(F)cc2F)C1,–,140,92.8,1.5,49,clearance [5]: 39.4 mL/min/kg; bioavailability [6]: 77%; half-life [7]: 4.4 h; Cmax [8]: 290 nM; Cmax [9]: 1210 nM; bioavailability [10]: 59%; half-life [11]: 8.1 h; clearance [12]: 8.1 mL/min/kg
C[C@@H]1CCN(C(=O)C[C@H](N)Cc2cc(F)c(F)cc2F)[C@H](C)C(=O)N1,–,170,87,1.5,64,clearance [5]: 42.3 mL/min/kg; bioavailability [6]: 88%; half-life [7]: 4.7 h; Cmax [8]: 430 nM; Cmax [9]: 1290 nM; bioavailability [10]: 71%; t1/2 (Canis familiaris): 7.2 h; clearance [12]: 8.5 mL/min/kg
C[C@@H]1CCN(C(=O)C[C@H](N)Cc2cc(F)c(F)cc2F)[C@H](Cc2ccccn2)C(=O)N1,–,10,97,2,8.1,–
C[C@@H]1C(=O)N[C@H](C(F)(F)F)CCN1C(=O)C[C@H](N)Cc1cc(F)c(F)cc1F,> 100,–,–,–,–,IC50 (Dipeptidyl peptidase 4): 0.139 µM
N[C@@H](CC(=O)N1CCCNC(=O)C1CC(F)(F)F)Cc1cc(F)c(F)cc1F (some centres undefined),–,90,94,2,36,–
C[C@@H]1C(=O)N(CC(=O)O)CCCN1C(=O)C[C@H](N)Cc1cc(F)ccc1F,> 100,–,–,–,–,IC50 (Dipeptidyl peptidase 8): > 100 µM; IC50 (Dipeptidyl peptidase 4): 0.0699 µM
CC1CCNC(=O)CN1C(=O)C[C@H](N)Cc1cc(F)c(F)cc1F (stereo in doubt; 13a),44,–,–,–,–,IC50 (Dipeptidyl peptidase 8): > 100 µM; IC50 (Dipeptidyl peptidase 4): 0.765 µM
CC1CCNC(=O)CN1C(=O)C[C@H](N)Cc1cc(F)c(F)cc1F (stereo in doubt; 13b),> 100,–,–,–,–,IC50 (Dipeptidyl peptidase 8): > 100 µM; IC50 (Dipeptidyl peptidase 4): 1.05 µM
